E-selectin induc: E-selectin induction on HUVECs; AID 686992; P16581; activation, % at 7.58 µM; HUVEC E-selectin immunofluorescence imaging; normalized: neutral wells 0, TNF-alpha wells 100; 260,000 compounds, 0.37% hits;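 active = mean E-selectin-positive cell signal at least 10% of the positive control, reached in at least 60% of replicates, without over 20% cell loss; inconclusive = no rule given, readout overlaps actives, possibly toxicity-flagged; inactive = the rest, including those meeting only one limit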
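material = human umbilical vein endothelial cells (HUVEC), E-selectin induction | quantity = 3,000 cells/well | medium = EGM-2 growth medium on 0.1% gelatin-coated wells | technique = immunofluorescence imaging | read-out basis = % PE-positive cells | control set = TNF-alpha positive control, DMSO neutral control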
DENV2 CPE rescue: protects cells from dengue virus 2 cytopathic effect; DENV2-infected cells, cytopathic effect rescue, plate reader; CPE inhibition, % at 9.99 µM; 350,000 compounds, 1.7% hits; AID 651640; in the data active = CPE inhibition above about 20%, passing the limit was not always enough; inconclusive = no clear call, values can overlap the other calls; tested in BHK-21 cells;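 note: 0% = median of neutral control wells and 100% = median of positive control wells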
SIRT5 block: inhibitors of human sirtuin-5 desuccinylase. inhibition, % at 15 µM. Purified SirT5, succinyl-peptide AMC, trypsin-coupled fluorescence. AID 652115. 330,000 compounds, 1.1% hits. Q9NXA8; in the data active = inhibition above about 15%; inconclusive = no clear call, values can overlap the other calls
Target sequence (Q9NXA8 whole entry, looked up): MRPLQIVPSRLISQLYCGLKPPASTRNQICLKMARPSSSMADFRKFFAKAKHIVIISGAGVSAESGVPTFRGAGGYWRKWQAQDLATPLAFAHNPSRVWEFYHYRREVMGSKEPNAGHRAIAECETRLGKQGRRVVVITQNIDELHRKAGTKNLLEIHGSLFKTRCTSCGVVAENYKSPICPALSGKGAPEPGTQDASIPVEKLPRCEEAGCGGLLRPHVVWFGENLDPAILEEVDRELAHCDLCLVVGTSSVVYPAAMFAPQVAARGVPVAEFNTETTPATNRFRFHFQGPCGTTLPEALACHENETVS
Starred values were filed as active, the others as inactive; u = inconclusive; x = not tested or not shown. Only some compounds are listed: those with a hit (about 2.9% of all), similar ones and a draw of the others.

SMILES | E-selectin induc | DENV2 CPE rescue | SIRT5 block
CC(C)C#Cc1ccc([C@@H]2[C@H](CO)N3CCCCN(CC4CC4)C[C@@H]23)cc1 | -0.2 | 21.7* | -2.4
C[C@H](CO)N1C[C@H](C)[C@@H](CN(C)Cc2ccc(C(F)(F)F)cc2)OCCCC[C@H](C)Oc2ccc(NS(=O)(=O)c3ccc(F)cc3)cc2C1=O | 1.5 | 6.9 | 20.3*
Cc1c(C(=O)NC(C)C)sc2ncn(CC(=O)N3CCC(C)CC3)c(=O)c12 | x | x | 1.3
CCOc1ccc2nc(Cl)c(CN(C(=O)c3cnccn3)C3CCCC3)cc2c1 | x | -3.6 | -0.7
COc1ccc(-c2ccc(C3[C@@H]4CN(C(=O)Nc5ccccc5F)C[C@H]3N4)cc2)cc1 (some centres not stated) | -0.1 | 3.4 | 1.9
O=c1c2c([N+](=O)[O-])cc([N+](=O)[O-])cc2sn1Cc1ccccc1 | 0.2 | 15.6 | 20.4*
COC(=O)c1sccc1NC(=O)COc1ccc(C)cc1 | 2.9 | 2.8 | -0.5
OC[C@@H]1[C@H](c2ccccc2)C2(CN(Cc3cccnc3)C2)N1Cc1ccncc1 | 0.3 | 20.3* | -2.7
C[C@@H]1CN([C@H](C)CO)C(=O)c2cc(N(C)C)ccc2O[C@@H]1CN(C)S(=O)(=O)c1ccccc1 | 1.8 | -1.3 | 2.4
Cc1ccc(-c2ccc(C3[C@H]4CNC[C@@H]3N4S(=O)(=O)c3ccccc3F)cc2)cc1 (some centres not stated) | -0.1 | 5.8 | -3.2
C/C(=N\NC(=O)c1ccccc1F)c1ccc(C#N)cc1 | 4.9 | -0.3 | 2.9
C[C@@H]1CN([C@H](C)CO)C(=O)Cc2cc(NC(=O)c3ccncc3)ccc2O[C@H]1CN(C)S(C)(=O)=O | 447.3* | 9.7 | 0.4
C[C@@H]1CN([C@H](C)CO)C(=O)c2cc(NC(=O)CCCCCC(=O)Nc3ccccc3N)ccc2O[C@H]1CN(C)C(=O)Nc1ccccc1 | 0.1 | x | x
C[C@H]1CN([C@@H](C)CO)C(=O)c2cc(C#CC3CC3)cnc2O[C@H]1CN(C)C | 1.0 | -3.2 | -0.3
CN1C(=O)c2cc(NC(=O)NC3CCCC3)ccc2OC[C@@H]2O[C@H](CC(=O)O)CC[C@H]21 | 0.1 | 57.1* | 7.8
Cc1ccc(CNC(=S)NC2CCC(C(C)(C)C)CC2)cc1 (configuration not stated) | -1.4 | u | -1.1
C[C@H](CO)N1C[C@H](C)[C@H](CN(C)S(=O)(=O)c2ccc(Cl)cc2)OCCCC[C@H](C)Oc2ccc(NC(=O)Nc3ccc4c(c3)OCO4)cc2C1=O | -0.1 | -0.4 | 20.7*
CCOC(=O)c1sc(NC(=O)CSc2nccc(C)n2)nc1C | x | -9.8 | -5.7
CCN(C(=O)COc1ccccc1)C1CCCCC1 | -1.6 | -2.4 | -2.1
CCC(=O)Nc1ccc2c(c1)OC[C@@H](C)NC[C@H](C)[C@@H](OC)CN(C)C2=O | -0.1 | 27.7* | 1.7
C[C@H]1CN([C@@H](C)CO)C(=O)Cc2cc(NS(=O)(=O)c3ccc(F)cc3)ccc2O[C@@H]1CN(C)C(=O)NC1CCCCC1 | 0.0 | 4.9 | -6.7
CCCCc1c(-c2ccccc2F)ncn1CCc1ccccc1OC | -0.1 | 4.9 | 27.9*
CC(C)NC(=O)Nc1ccc2c(c1)C(=O)N([C@H](C)CO)C[C@H](C)[C@H](CN(C)C(=O)Nc1ccc(C(F)(F)F)cc1)OCCCC[C@H](C)O2 | -0.1 | 15.6 | 2.9
C[C@@H]1CN([C@H](C)CO)C(=O)c2cc(NC(=O)Cc3cn(C)c4ccccc34)ccc2O[C@@H]1CN(C)C(=O)NC1CCCCC1 | x | -1.3 | 9.2
CNC(=S)N(CCc1c(C)[nH]c2ccc(OC)cc12)Cc1ccco1 | 0.0 | 11.7 | -2.3
SMILES | E-selectin induc | DENV2 CPE rescue | SIRT5 block
Cc1ccc(NC(=O)C2CCN(S(C)(=O)=O)CC2)cc1Cl | x | 29.2* | -3.5
C[C@@H]1CN([C@H](C)CO)C(=O)Cc2cc(NC(=O)CCC(F)(F)F)ccc2O[C@@H]1CN(C)Cc1ccc(C(=O)Nc2ccccc2N)cc1 | x | 37.6* | 2.5
CCOC(=O)c1sc2nc(C)nc(SCC(=O)NC(C)CCc3ccccc3)c2c1C (configuration not stated) | x | -0.7 | -18.1
C[C@@H]1CN([C@H](C)CO)C(=O)c2cc(NS(=O)(=O)c3cccs3)ccc2O[C@@H](C)CCCCO[C@@H]1CN(C)Cc1ccc2c(c1)OCO2 | -0.2 | -14.0 | x
CN(C)c1ccc(CN2CCC(C(=O)NC(c3ccc(F)cc3)c3ccc4ccccc4n3)CC2)cc1 (configuration not stated) | -0.1 | 7.1 | x
Cc1ccc(CS(=O)Cc2ccc(C(=O)N3CCN(c4ccccn4)CC3)o2)cc1 (configuration not stated) | 0.3 | 7.1 | 0.2
Cc1ccccc1NC(=O)CSc1ccc(-c2ccc(-n3cccn3)cc2)nn1 | x | -1.3 | -3.9
COc1cc(C(=O)NCc2cccc(Cl)c2)ccc1OCC(=O)N1CCOCC1 | x | 115.0* | -0.7
Cc1cccc(C)c1NC(=O)CN1CCN(C(=O)CNC(=O)c2ccc(N3CCCC3=O)cc2)CC1 | x | -5.9 | -1.4
Cc1ccc(S(=O)(=O)Nc2ccc3c(c2)C(=O)N([C@H](C)CO)C[C@@H](C)[C@H](CN(C)C(=O)Nc2ccc(C(F)(F)F)cc2)OCCCC[C@@H](C)O3)cc1 | 1.1 | -8.6 | 15.6*
CO[C@@H]1CN(C)C(=O)c2cc(NC(=O)Nc3ccccc3Cl)ccc2OC[C@@H](C)NC[C@@H]1C | -0.2 | 1.6 | 2.7
COc1cc(OC)cc(C(=O)NCc2nc(-c3ccccc3)no2)c1 | x | -0.8 | -3.9
CC(=O)Nc1c(Cl)cc([N+](=O)[O-])c2ccccc12 | -1.2 | -13.3 | 0.7
CCC(=O)Nc1ccc2c(c1)C(=O)N(C)[C@@H]1CC[C@H](CC(=O)O)O[C@H]1CO2 | 0.1 | 24.0* | -2.9
O=C(C[C@@H]1CC[C@@H](NC(=O)C2CC2)[C@@H](CO)O1)Nc1ccccc1 | 0.4 | -2.6 | 4.7
COc1ccc2c3c([nH]c2c1)[C@H](CO)N(Cc1cccc(F)c1)CC31CN(Cc2ccccn2)C1 | -0.4 | 23.1* | 1.1
C[C@H](NC(=O)C1CC(=O)N(c2ccc3c(c2)OCCO3)C1)C(=O)NCc1ccco1 (some centres not stated) | x | -0.3 | -4.2
CCC(C(=O)NCCCN1CCN(CC)CC1)n1nc(C)n2c(cc3occc32)c1=O (configuration not stated) | x | -2.0 | 0.5
O=C(c1ccccc1)N1CC2(C1)[C@H](c1ccccc1)[C@@H](CO)N2Cc1ccccn1 | 0.0 | 11.0 | -0.6
CO[C@@H]1CN(C)C(=O)c2ccc(NC(=O)C3CCC3)cc2OC[C@H](C)N(Cc2nccs2)C[C@H]1C | 0.1 | 26.6* | 1.4
CC(=O)Nc1ccc(C(=O)N/C(=C/c2ccccc2)C(=O)N2CCCCC2)cc1 | x | 1.2 | -1.8
Cc1cc(NC(=O)Nc2cccc(C(F)(F)F)c2)n(C)n1 | x | 3.9 | -2.1

Assay outcomes as filed in PubChem.
